The values that follow come from ChEMBL document CHEMBL4706621, “An attempt to chemically state the cross-talk between monomers of COX homodimers by double/hybrid inhibitors mofezolac-spacer-mofezolac and mofezolac-spacer-arachidonic acid” (Eur J Med Chem, 2021).

The target of data set [1] is T1, Prostaglandin G/H synthase 1 (Ovis aries, UniProt P05979).
T1 sequence (P05979 whole entry): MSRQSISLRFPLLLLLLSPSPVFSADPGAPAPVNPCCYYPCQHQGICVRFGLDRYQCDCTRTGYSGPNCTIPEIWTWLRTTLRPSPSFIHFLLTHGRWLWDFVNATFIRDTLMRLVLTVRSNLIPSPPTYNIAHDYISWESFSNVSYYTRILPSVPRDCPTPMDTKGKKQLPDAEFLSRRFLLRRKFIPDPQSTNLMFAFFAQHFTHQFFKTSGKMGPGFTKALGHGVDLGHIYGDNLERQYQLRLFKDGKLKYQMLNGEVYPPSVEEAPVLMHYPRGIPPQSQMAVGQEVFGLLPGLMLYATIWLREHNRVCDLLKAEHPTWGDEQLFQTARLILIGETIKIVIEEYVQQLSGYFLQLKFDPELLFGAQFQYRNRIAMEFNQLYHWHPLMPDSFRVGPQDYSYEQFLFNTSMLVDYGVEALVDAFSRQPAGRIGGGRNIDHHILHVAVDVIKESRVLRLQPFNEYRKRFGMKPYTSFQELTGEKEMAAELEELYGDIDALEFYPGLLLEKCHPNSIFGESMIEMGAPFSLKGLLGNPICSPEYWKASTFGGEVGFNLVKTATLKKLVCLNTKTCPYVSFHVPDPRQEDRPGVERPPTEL
Put plainly: Inhibition of ovine COX-1 assessed as peroxidase activity using arachidonic acid as substrate by colorimetric method. In outline:
(§1)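 Colorimetric COX inhibitor screening kit measuring cyclooxygenase peroxidase activity on arachidonic acid substrate, read as oxidized TMPD at 590 nm. Compound stocks are made in DMSO. IC50 is the mean of at least three independent measurements. Percent inhibition is taken at the highest final inhibitor concentration, 50 µM.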

The target of data set [2] is T2, Prostaglandin G/H synthase 1 (Ovis aries) (UniProt P05979).
T2 sequence (whole entry): T1 sequence (P05979 whole entry)
The experiment in a line: Inhibition of ovine COX-1 assessed as peroxidase activity using arachidonic acid as substrate at 50 uM by colorimetric method. In outline: as §1

Data set [3] has as its target T3, Prostaglandin G/H synthase 2 (Homo sapiens, UniProt P35354).
T3 sequence (P35354 whole entry): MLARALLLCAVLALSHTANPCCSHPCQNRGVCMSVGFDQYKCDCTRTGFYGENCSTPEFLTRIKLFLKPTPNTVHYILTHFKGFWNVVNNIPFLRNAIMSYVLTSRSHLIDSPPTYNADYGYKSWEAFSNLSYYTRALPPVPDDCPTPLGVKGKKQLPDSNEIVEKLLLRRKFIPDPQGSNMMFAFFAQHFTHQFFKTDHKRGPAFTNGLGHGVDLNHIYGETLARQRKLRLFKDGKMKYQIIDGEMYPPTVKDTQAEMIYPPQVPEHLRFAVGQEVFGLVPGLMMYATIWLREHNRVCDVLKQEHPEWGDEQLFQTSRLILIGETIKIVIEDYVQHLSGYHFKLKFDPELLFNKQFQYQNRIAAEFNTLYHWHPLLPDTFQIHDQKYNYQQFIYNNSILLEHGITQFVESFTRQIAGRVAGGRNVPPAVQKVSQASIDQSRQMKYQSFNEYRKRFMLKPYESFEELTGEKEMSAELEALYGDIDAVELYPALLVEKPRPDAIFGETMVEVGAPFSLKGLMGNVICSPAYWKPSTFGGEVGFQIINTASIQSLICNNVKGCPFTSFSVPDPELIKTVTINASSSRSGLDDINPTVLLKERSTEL
Put plainly: Inhibition of human COX-2 assessed as peroxidase activity using arachidonic acid as substrate by colorimetric method. In outline: as §1

Data set [4] concerns the target T4, Prostaglandin G/H synthase 2 (Homo sapiens) (UniProt P35354).
T4 sequence (whole entry): T3 sequence (P35354 whole entry)
The experiment in a line: Inhibition of human COX-2 assessed as peroxidase activity using arachidonic acid as substrate at 50 uM by colorimetric method. In outline:
as §1

The nature of data set [5]: Selectivity index, ratio of IC50 for human COX-2 to IC50 for ovine COX-1. In outline: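 Selectivity index is calculated as COX-2 IC50 divided by COX-1 IC50, each taken from the colorimetric TMPD peroxidase assay with arachidonic acid substrate.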
Data set [6] has as its system Plasma. Put plainly: Antiplatelet activity in human platelet-rich plasma assessed as inhibition of arachidonic acid-induced platelet aggregation by turbidimetric method. In kind it is functional. The procedure, abridged: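 Platelet-rich and platelet-poor plasma prepared from human whole blood (n=3) by differential centrifugation. Compounds pre-incubated in PRP for 2 min, then aggregation is induced with 500 µM arachidonic acid and followed turbidimetrically in an aggregometer. IC50 is determined from several concentrations, in triplicate. Acetylsalicylic acid is the positive control; 1% DMSO vehicle is the negative control.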

Data set [7] deals with Plasma. The experiment in a line: Anticoagulant activity in human plasma assessed as activated partial thromboplastin time at 100 uM. In kind it is functional. In outline: (§2)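 Human platelet-poor plasma from whole blood (n=3) by differential centrifugation, run on a coagulation analyzer. Compounds at 100 µM incubated with plasma 15 min at room temperature, then 2 min at 37 °C. For aPTT, cephalin is added for 2 min and clotting is started with 0.025 M CaCl2. For PT, PBS is added for 3 min and clotting is started with calcium thromboplastin. Clotting time is read in seconds at 37 °C. Negative control is 1% DMSO; positive control is 100 µM rivaroxaban.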

Data set [8] relates to Plasma. Put plainly: Anticoagulant activity in human plasma assessed as prothrombin time at 100 uM. In kind it is functional. The procedure, abridged: as §2
A short description of data set [9]: Hemolytic activity against human erythrocytes assessed as hemolysis incubated for 3 hrs by spectrophotometric analysis relative to control. In kind it is ADME, cell-based, Erythrocyte. The following applies: read-out: Activity. In outline:
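Citrated human blood (n=3) centrifuged at 2500 rpm for 15 min. The erythrocyte pellet is washed three times and resuspended in PBS pH 7.4. Compounds are incubated with the erythrocytes for 3 h at 37 °C. After centrifugation, released hemoglobin is read at 540 nm. Controls are 1% DMSO (negative) and 1% Triton X-100 (positive). Below 10% counts as non-hemolytic.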

Data set [10] concerns Vero. Put plainly: Cytotoxicity against African green monkey Vero cells at 10 uM measured after 48 hrs by MTT assay relative to control. In kind it is cell-based. The following applies: chlorocebus sabaeus. The procedure, abridged:
(§3)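 Vero cells grown at 37 °C in 5% CO2 in medium with 10% inactivated FBS. Cells seeded at 3.2×10^4 per well and grown 24 h, then exposed to compounds for 48 h (n = 4). Control is DMEM with 10% FBS and 1% DMSO. MTT (2.5 mg/mL solution) is added for 3 h, formazan is dissolved in DMSO and absorbance is read at 570 nm. Viability is given as % of untreated cells, mean ± SD.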
(In general: Formazan colour is commonly taken as a measure of viable cells.)

The test system of data set [11] is Vero. The experiment in a line: Cytotoxicity against African green monkey Vero cells at 100 uM measured after 48 hrs by MTT assay relative to control. Format: cell-based. Particulars: chlorocebus sabaeus. In outline:
as §3

A short description of data set [12]: Genotoxicity in Salmonella typhimurium TA97 at 10 to 500 uM by AMES test. In kind it is toxicity. The following applies: salmonella enterica subsp. enterica serovar typhimurium, dose 10-500 µM. In outline: (§4)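 Ames reverse mutation to histidine prototrophy using S. typhimurium TA97, TA98, TA100 and TA102. Compounds are dissolved in DMSO and tested at 10, 100 and 500 µM.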

A short description of data set [13]: Genotoxicity in Salmonella typhimurium TA98 at 10 to 500 uM by AMES test. Format: toxicity. The following applies: salmonella enterica subsp. enterica serovar typhimurium, dose 10-500 µM. In outline:
as §4

Data set [14] can be described thus: Genotoxicity in Salmonella typhimurium TA100 at 10 to 500 uM by AMES test. In kind it is toxicity. Particulars: salmonella enterica subsp. enterica serovar typhimurium, dose 10-500 µM. In outline: as §4
Data set [15] in a line: Genotoxicity in Salmonella typhimurium TA102 at 10 to 500 uM by AMES test. Format: toxicity. Particulars: salmonella enterica subsp. enterica serovar typhimurium, dose 10-500 µM. The procedure, abridged:
as §4

Data set [16] in a line: Mutagenicity in Escherichia coli PQ35 at 10 to 500 uM by SOS-chromotest. Format: toxicity. The following applies: dose 10-500 µM. In outline: (§5)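 SOS chromotest spot assay with E. coli PQ35 and PQ37. An overnight culture is diluted in LB and grown at 37 °C to 2×10^8 bacteria/mL. Then 0.1 mL is mixed in top agar and poured on M63 plates. 10 µL of compound in DMSO (10, 100 or 500 µM) is spotted centrally and plates are incubated overnight at 37 °C. A blue ring around the inhibition zone indicates genotoxicity. Run in triplicate with 4-NQO as positive control.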

A short description of data set [17]: Mutagenicity in Escherichia coli PQ37 at 10 to 500 uM by SOS-chromotest. Format: toxicity. Particulars: dose 10-500 µM. The procedure, abridged:
as §5

One may read the IC50 as the concentration at which inhibition is half-maximal. As a reminder, the inhibition is the relative decrease from the control value, in per cent.

As to `CCCCC/C=C\C/C=C\C/C=C\C/C=C\CCCC(=O)Nc1ccc(-c2ccc(NC(=O)Cc3onc(-c4ccc(OC)cc4)c3-c3ccc(OC)cc3)cc2)cc1`, the figures for the IC50 (in [1]; in [3]; in the data set on Plasma [6]) were 17000 nM, 90 nM and 760 nM, respectively. Besides, the inhibition in [2] came to 50%; in data set [4], 60%. In addition, in data set [5], the Ratio IC50 stood at 0.005. The APTT in the data set on Plasma [7] turned out to be 48 s. Further, the PT in the data set with Plasma [8] was 14.6 s. In addition, the hemolysis at 3 h in [9] was 0.14%. Moreover, the Activity is reported as 94% with Vero [10]; 84% in the data set with Vero [11]; “Non-Toxic” in data set [12]; “Non-Toxic” in [13]; “Non-Toxic” in data set [14]; “Non-Toxic” in data set [15]. For the same molecule, the Activity entry in data set [16] and in data set [17] was “Non-Toxic” in each case.
On to `COc1ccc(-c2noc(CC(=O)Nc3ccc(-c4ccc(NC(=O)Cc5onc(-c6ccc(OC)cc6)c5-c5ccc(OC)cc5)cc4)cc3)c2-c2ccc(OC)cc2)cc1`, for which the IC50 in data set [1] was 80 nM; in [3], greater than 50000 nM; in the data set on Plasma [6] it was 440 nM. The inhibition in [2] was 73%. In [5], the Ratio IC50 was greater than 625. In addition, in the data set on Plasma [7], the APTT came out at 46.5 s. Further, the PT in the data set on Plasma [8] turned out to be 15.1 s. For the same molecule, the hemolysis at 3 h in data set [9] came to 0%. Also, the Activity with Vero [10] is given as 100%; in the data set with Vero [11], 92%; in data set [12], “Non-Toxic”; in data set [13] it was “Non-Toxic”; in data set [14], “Non-Toxic”; in [15] it was “Non-Toxic”. Further, the Activity result in data set [16] and in data set [17] was “Non-Toxic” each time.
